Experiments:
Format in all cases: functional
SR = assay: Growth inhibition of human SR cells at 10 uM after 48 hrs by sulforhodamine B assay relative to control; conditions: read-out: GI
MCF7 = assay: Growth inhibition of human MCF7 cells at 10 uM after 48 hrs by sulforhodamine B assay relative to control; conditions: MCF7, 48 h, read-out: GI
NCI-H522 = assay: Growth inhibition of human NCI-H522 cells at 10 uM after 48 hrs by sulforhodamine B assay relative to control; conditions: NCI-H522, 48 h, read-out: GI
ACHN = assay: Growth inhibition of human ACHN cells at 10 uM after 48 hrs by sulforhodamine B assay relative to control; conditions: read-out: GI
M14 = assay: Growth inhibition of human M14 cells at 10 uM after 48 hrs by sulforhodamine B assay relative to control; conditions: M14, 48 h, read-out: GI
NCI-H460 = assay: Growth inhibition of human NCI-H460 cells at 10 uM after 48 hrs by sulforhodamine B assay relative to control; conditions: NCI-H460, 48 h, read-out: GI
A549 = assay: Growth inhibition of human A549 cells at 10 uM after 48 hrs by sulforhodamine B assay relative to control; conditions: A549, 48 h, read-out: GI
A498 = assay: Growth inhibition of human A498 cells at 10 uM after 48 hrs by sulforhodamine B assay relative to control; conditions: A498, 48 h, read-out: GI
OVCAR-4 = assay: Growth inhibition of human OVCAR4 cells at 10 uM after 48 hrs by sulforhodamine B assay relative to control; conditions: OVCAR-4, 48 h, read-out: GI
MDA-MB-231 = assay: Growth inhibition of human MDA-MB-231 cells at 10 uM after 48 hrs by sulforhodamine B assay relative to control; conditions: MDA-MB-231, 48 h, read-out: GI
786-0 = assay: Growth inhibition of human 786-0 cells at 10 uM after 48 hrs by sulforhodamine B assay relative to control; conditions: 786-0, 48 h, read-out: GI
UACC-62 = assay: Growth inhibition of human UACC62 cells at 10 uM after 48 hrs by sulforhodamine B assay relative to control; conditions: UACC-62, 48 h, read-out: GI
Summary of the method: (§1)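 NCI 60-cell-line single-dose screen at 10 µM. Cells were plated at 5000–40,000 cells/well according to doubling time, in medium with 2 mM L-glutamine, and held 24 h at 37 °C, 5% CO₂, 100% humidity before drug. Time-zero plates were TCA-fixed. Exposure was 48 h, then TCA fixation and sulforhodamine B staining for 10 min, acetic acid washes, 10 mM trizma solubilization and A515. % inhibition = 100 − % activity, where 100% is the DMSO-solvent control.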

HL-60(TB) = assay: Growth inhibition of human HL-60(TB) cells at 10 uM after 48 hrs by sulforhodamine B assay relative to control; conditions: HL-60, 48 h, read-out: GI
Summary of the method: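 Part of a 60-cell-line panel screen at a single concentration. Cells were plated at 5000–40,000 cells/well according to doubling time and pre-incubated 24 h at 37 °C, 5% CO₂, with time-zero plates fixed. Drug exposure ran 48 h. Plates were stained with SRB, rinsed with 1% acetic acid, dye dissolved in 10 mM trizma base, read at 515 nm. % inhibition = 100 − % activity versus DMSO-only wells; 100–200% denotes lethality.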

SK-MEL-2 = assay: Growth inhibition of human SK-MEL-2 cells at 10 uM after 48 hrs by sulforhodamine B assay relative to control; conditions: SK-MEL-2, 48 h, read-out: GI
UACC-257 = assay: Growth inhibition of human UACC257 cells at 10 uM after 48 hrs by sulforhodamine B assay relative to control; conditions: UACC-257, 48 h, read-out: GI; summary of the method: as §1
K562 = assay: Growth inhibition of human K562 cells at 10 uM after 48 hrs by sulforhodamine B assay relative to control; conditions: K562, 48 h, read-out: GI
IGROV-1 = assay: Growth inhibition of human IGROV1 cells at 10 uM after 48 hrs by sulforhodamine B assay relative to control; conditions: IGROV-1, 48 h, read-out: GI
T47D = assay: Growth inhibition of human T47D cells at 10 uM after 48 hrs by sulforhodamine B assay relative to control; conditions: read-out: GI; summary of the method: as §1
Malme-3M = assay: Growth inhibition of human MALME-3M cells at 10 uM after 48 hrs by sulforhodamine B assay relative to control; conditions: read-out: GI
SK-MEL-28 = assay: Growth inhibition of human SK-MEL-28 cells at 10 uM after 48 hrs by sulforhodamine B assay relative to control; conditions: SK-MEL-28, 48 h, read-out: GI
NCI-H322M = assay: Growth inhibition of human NCI-H322M cells at 10 uM after 48 hrs by sulforhodamine B assay relative to control; conditions: read-out: GI
SK-OV-3 = assay: Growth inhibition of human SKOV3 cells at 10 uM after 48 hrs by sulforhodamine B assay relative to control; conditions: SK-OV-3, 48 h, read-out: GI
SF-295 = assay: Growth inhibition of human SF295 cells at 10 uM after 48 hrs by sulforhodamine B assay relative to control; conditions: SF-295, 48 h, read-out: GI
[1] = Growth inhibition of human […] cells at 10 uM after 48 hrs by sulforhodamine B assay relative to control; conditions: read-out: GI
HCT-116 = assay: Growth inhibition of human HCT116 cells at 10 uM after 48 hrs by sulforhodamine B assay relative to control; conditions: HCT-116, 48 h, read-out: GI
U-251 = assay: Growth inhibition of human U251 cells at 10 uM after 48 hrs by sulforhodamine B assay relative to control; conditions: U-251, 48 h, read-out: GI; summary of the method: as §1
BT-549 = assay: Growth inhibition of human BT549 cells at 10 uM after 48 hrs by sulforhodamine B assay relative to control; conditions: BT-549, 48 h, read-out: GI
SF-268 = assay: Growth inhibition of human SF268 cells at 10 uM after 48 hrs by sulforhodamine B assay relative to control; conditions: SF-268, 48 h, read-out: GI
KM12 = assay: Growth inhibition of human KM12 cells at 10 uM after 48 hrs by sulforhodamine B assay relative to control; conditions: KM12, 48 h, read-out: GI
SNB-75 = assay: Growth inhibition of human SNB75 cells at 10 uM after 48 hrs by sulforhodamine B assay relative to control; conditions: SNB-75, 48 h, read-out: GI
EKVX = assay: Growth inhibition of human EKVX cells at 10 uM after 48 hrs by sulforhodamine B assay relative to control; conditions: read-out: GI
RXF 393 = assay: Growth inhibition of human RXF393 cells at 10 uM after 48 hrs by sulforhodamine B assay relative to control; conditions: RXF 393, 48 h, read-out: GI
HCC 2998 = assay: Growth inhibition of human HCC2998 cells at 10 uM after 48 hrs by sulforhodamine B assay relative to control; conditions: HCC 2998, 48 h, read-out: GI

CN(C)c1ccc(/C=C2\NC(=O)N(S(=O)(=O)c3ccc(Cl)cc3)C2=O)cc1
inhibition of growth at 10 µM (SR): 34.7% | inhibition of growth at 10 µM (MCF7): -6.37% | inhibition of growth at 10 µM (NCI-H522): 9.78% | inhibition of growth at 10 µM (ACHN): -5.38% | inhibition of growth at 10 µM (M14): 200% | inhibition of growth at 10 µM (NCI-H460): -15.8% | inhibition of growth at 10 µM (A549): -8.84% | inhibition of growth at 10 µM (A498): -8.94% | inhibition of growth at 10 µM (OVCAR-4): 7.93% | inhibition of growth at 10 µM (MDA-MB-231): -2.18% | inhibition of growth at 10 µM (786-0): -0.44% | inhibition of growth at 10 µM (UACC-62): 3.93% | inhibition of growth at 10 µM (HL-60(TB)): 4.85% | inhibition of growth at 10 µM (SK-MEL-2): 1.29% | inhibition of growth at 10 µM (UACC-257): -1.01% | inhibition of growth at 10 µM (K562): 8.89% | inhibition of growth at 10 µM (IGROV-1): 97.9% | inhibition of growth at 10 µM (T47D): -9.29% | inhibition of growth at 10 µM (Malme-3M): -49.7% | inhibition of growth at 10 µM (SK-MEL-28): -4.69% | inhibition of growth at 10 µM (NCI-H322M): -16.5% | inhibition of growth at 10 µM (SK-OV-3): -8.45% | inhibition of growth at 10 µM (SF-295): -8.92% | inhibition of growth at 10 µM [1]: -6.72% | inhibition of growth at 10 µM (HCT-116): -3.55% | inhibition of growth at 10 µM (U-251): -0.69% | inhibition of growth at 10 µM (BT-549): 4.63% | inhibition of growth at 10 µM (SF-268): -21.6% | inhibition of growth at 10 µM (KM12): -11.6% | inhibition of growth at 10 µM (SNB-75): -5.55% | inhibition of growth at 10 µM (EKVX): 14.7% | inhibition of growth at 10 µM (RXF 393): 95.7% | inhibition of growth at 10 µM (HCC 2998): -54%

Source: ChEMBL document CHEMBL1165899, “Synthesis and antitumor evaluation of novel cyclic arylsulfonylureas: ADME-T and pharmacophore prediction” (2010)
